# The entries come from a sample that favours hits as a whole.
# Cdc25B block – inhibitors of human Cdc25B phosphatase. inhibition, %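 (compounds tested at 10 µM final in the well)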. recombinant Cdc25B, OMFP fluorescence Ex485/Em525. 0.1% of 65,000 active. AID 368. P30305; in the data active means inhibition above about 50%
# DUSP1 inh – inhibitors of human MKP-1 phosphatase; AID 374; recombinant MKP-1, OMFP hydrolysis fluorescence; 0.15% of 65,000 active; inhibition, %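 (compounds tested at a single concentration somewhere between 10 and 100 µM)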;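 active means inhibition above about 50%, limit read from the data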;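 further: 0% = DMSO max control wells and 100% = wells with enzyme stopped by NaOH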
# MMP-13 inhibitor – MMP13 (human) collagenase inhibition | P45452 | MMP-13 fTHP FRET cleavage, Mca fluorescence | inhibition, % at 4 µM | 0.07% of 65,000 active | AID 570;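 active means inhibition above the mean of compound-free control plate wells plus 3 SD, cut at about 14% in these data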;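 further: 0% = DMSO wells and 100% = wells with reference MMP-13 inhibitor after basal subtraction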
# Ecoli tolC – blocks growth of E. coli BW25113 tolC mutant | 2.2% of 65,000 active | growth inhibition, % at 10 µM (by protocol) | AID 573 | OD615;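 active means growth inhibition at or above a cutoff equal to the mean over every tested compound plus 3 SD, cut at about 60% in these data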;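 further: growth measured after 20 h incubation at 37 °C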
#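 Test system: E. coli BW25113 ΔtolC::kan bacteria; incubation: 37 °C, 20 h exposure; medium: LB broth supplemented with 50 µg/mL kanamycin; read-out basis: percent growth inhibition; signal: A615 absorbance measurement; compound: 10 µM final, single dose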
# HePTP inhibitor – inhibitors of human HePTP phosphatase; recombinant HePTP phosphatase activity, OD absorbance; inhibition, % at 20 µM; 0.64% of 110,000 active; in the data active means inhibition above about 50%;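 further: plate controls were vehicle for no effect and reference inhibitor for full effect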
# Target sequence (P35236 whole entry, looked up): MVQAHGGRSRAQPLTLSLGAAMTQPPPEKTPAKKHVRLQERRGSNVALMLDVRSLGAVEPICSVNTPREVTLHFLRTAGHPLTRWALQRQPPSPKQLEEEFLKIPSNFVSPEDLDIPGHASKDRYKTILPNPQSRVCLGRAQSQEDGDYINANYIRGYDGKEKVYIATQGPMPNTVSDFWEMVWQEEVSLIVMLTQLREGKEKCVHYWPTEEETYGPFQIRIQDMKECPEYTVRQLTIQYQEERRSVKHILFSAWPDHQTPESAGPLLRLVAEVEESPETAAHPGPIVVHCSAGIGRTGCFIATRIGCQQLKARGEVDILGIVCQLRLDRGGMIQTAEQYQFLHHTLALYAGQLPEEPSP
# E coli WT exp – growth inhibitors of E. coli BW25113 wild type. growth inhibition, % at 100 µM. 0.15% of 98,000 active. OD600 absorbance. AID 710;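 active means growth inhibition above about 50% at one test dose, limit read from the data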;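 further: growth measured after 20 h incubation at 37 °C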
# An asterisk follows results filed as active; / = no result shown.
SMILES,Cdc25B block,DUSP1 inh,MMP-13 inhibitor,Ecoli tolC,HePTP inhibitor,E coli WT exp
COc1ccc(/C=C2/SC(=S)NC2=O)cc1OCc1ccc(Cl)cc1,/,/,/,/,10,/
O=C(c1ccc(Cl)cc1)c1cc([N+](=O)[O-])ccc1Cl,/,/,/,/,-18,/
CCCCCOC(=O)c1[nH]c2c(c1C)C(=O)C(C(=O)OC)C(C)C2 (centres undefined),2,32,5,75*,1,-11
CCN1/C(=C(\O)c2ccccc2)C(=O)c2ccccc2S1(=O)=O,1,-6,-4,89*,4,12
OCc1nc2ccccc2n1CCOc1ccccc1,/,/,/,/,-6,/
O=C1OC(/C=C/c2ccccc2)=NC/1=C/c1ccccc1,/,/,/,/,2,/
O=[N+]([O-])c1ccc2nc3c([nH]c4ccccc43)c(N3CCOCC3)c2c1,/,/,/,/,0,/
Cn1c(=O)n(CCCOc2ccc(Cl)cc2)c2ccccc21,-15,-1,2,62*,-3,9
COc1cccc(-c2csc(N3CCN(C(=O)C4CCCCC4)CC3)n2)c1,1,21,7,69*,0,-28
O=C(Nc1nnc(-c2ccc(F)cc2)o1)c1ccco1,4,6,5,77*,8,/
O=C(Nc1nc2ccc3ccccc3c2s1)c1cccc(Br)c1,/,/,/,/,12,/
CCOC(=O)c1c(C)c(C(=O)Nc2cc(OC)ccc2OC)c(C)n1CC,-13,2,-3,68*,2,5
Cc1onc(-c2ccccc2Cl)c1C(=O)Nc1ccc(-n2nncc2C(C)(C)C)cc1,66*,2,7,-8,12,-15
CCCCCC(=O)N/N=C/c1ccc([N+](=O)[O-])o1,/,/,/,/,/,60*
CCOC(=O)Cc1nnc2c(Nc3ccccc3F)nc3nonc3n12,1,5,0,79*,5,8
CCCN(CCC)CCNS(=O)(=O)c1ccc2c(c1)CCN2C(=O)C1CCC1,/,/,/,/,/,3
CCN=C(Nc1cccc(Cl)c1)SC1CC(=O)N(c2ccc(OCC)cc2)C1=O (centres undefined),/,/,/,/,-6,/
CN1CCN(c2oc(-c3ccco3)nc2S(=O)(=O)c2ccccc2)CC1,-17,5,1,-4,5,-6
O=C1NC(=S)S/C1=C/c1ccc(Sc2ccccc2)o1,/,/,/,/,87*,/
O=c1c2c(nc3cc(-c4ccccc4)[nH]n13)CCS2,/,/,/,/,-1,-16
O=C(Nc1cccc([N+](=O)[O-])c1)c1ccc(Br)c(S(=O)(=O)NC2CCCCC2)c1,/,/,/,/,2,/
Cc1nn(-c2nc3ccccc3[nH]2)c(N)c1-c1ccccc1,3,2,2,76*,-9,/
COC(=O)C1=C(C)NC(=O)/C1=C\c1ccc(OC)cc1,/,/,/,/,6,/
O=C(O)c1ccc(/C=N/c2ncn[nH]2)cc1,/,/,/,/,100*,/
COc1ccccc1-c1cc(C(F)(F)F)nc(N2CCOCC2)n1,-11,9,-2,62*,8,12
SMILES,Cdc25B block,DUSP1 inh,MMP-13 inhibitor,Ecoli tolC,HePTP inhibitor,E coli WT exp
CC1Oc2ccccc2N(CC(=O)c2ccccc2)C1=O (centres undefined),-5,3,-2,-4,6,-1
O=C(CSc1nnc(-c2ccc(Cl)cc2)n1Cc1ccco1)Nc1ccc2c(c1)OCCO2,6,4,4,25,6,/
CCOC(=O)c1ccc(NC(=O)c2ccc([N+](=O)[O-])cc2Cl)cc1,/,/,/,/,-5,/
CCOC(=O)C1=C(N)Oc2c(ccc3ccccc23)C1c1ccc(OC)cc1 (centres undefined),/,/,/,/,-3,/
CS(=O)(=O)N1CCc2cc(-c3csc(NC(=O)Cc4cccs4)n3)ccc21,2,10,5,62*,-5,-14
O=C(COc1ccc2ccccc2c1)Nc1cccc(Br)c1,/,/,/,/,70*,/
CCOc1ccc(N2C(=O)CC(NCc3ccc(Cl)cc3Cl)C2=O)cc1 (centres undefined),/,/,/,/,104*,/
CC(C)N1CCc2c(sc(NC(=O)c3ccc(S(=O)(=O)N4CCOCC4)cc3)c2C(N)=O)C1,-9,9,14*,-3,7,-9
COc1ccc(/C=C2/SC(=Nc3ccccc3)NC2=O)cc1O,/,/,/,/,2,/
COC(=O)c1ccc(C(=O)Nc2cc(Cl)ccc2Cl)cc1NC(=O)C(C)Oc1ccccc1 (centres undefined),/,/,/,/,66*,/
COC(=O)c1ccc(C(=O)OC)c(NC(=O)/C=C/c2ccc([N+](=O)[O-])cc2)c1,/,/,/,/,8,/
COC(=O)C1=C(C)N=C2SCCC(=O)N2C1c1cccs1 (centres undefined),54*,6,5,-8,3,6
CCc1cccc(NC(=O)CCc2ccccc2)c1,/,/,/,/,-4,/
O=C1NC(=S)N/C1=C\c1ccc(-c2cc([N+](=O)[O-])ccc2Br)o1,/,/,/,/,102*,/
Cc1cc(C)c2ccc(N)nc2c1O,-3,-2,0,39,6,96*
O=c1c2cccc3c2c(nn1CN1CCOCC1)-c1ccccc1-3,-4,11,-12,80*,1,14
c1ccc(-c2oc3ncnc(NCCCn4ccnc4)c3c2-c2ccccc2)cc1,-14,16,-137,98*,3,2
CC1(C)CC2CC(C)(CN2C(=O)c2cc(-c3ccccc3O)on2)C1 (centres undefined),-5,-6,2,95*,2,-10
Cc1ccc2cc(C(c3nnnn3C3CCCC3)N(Cc3ccco3)Cc3cccs3)c(=O)[nH]c2c1 (centres undefined),/,/,/,/,/,-17
COc1ccc(C(=O)Nc2ccc(Cl)c(-c3nc4ccccc4s3)c2)cc1[N+](=O)[O-],/,/,/,/,65*,/
Cc1c(-n2cc(C(=O)O)c(=O)c3cc(F)c(N4CCCC4)c(F)c32)c(=O)n(-c2ccccc2)n1C,-7,13,-3,-29,1,/
Fc1ccc(CNc2nc(-c3ccco3)cc(C(F)(F)F)n2)cc1,-1,11,-14,62*,4,14
CCc1nnc(NC(=O)c2ccc(S(=O)(=O)N(CC(C)C)CC(C)C)cc2)o1,3,-8,4,99*,8,11
CCc1nc(N2CCC(C)CC2)c2oc3ccccc3c2n1,-1,2,-2,100*,6,2
CN1CCN(S(=O)(=O)c2ccc3c(c2)NC(=O)C2CCCN32)CC1 (centres undefined),/,/,/,/,/,3
SMILES,Cdc25B block,DUSP1 inh,MMP-13 inhibitor,Ecoli tolC,HePTP inhibitor,E coli WT exp
Cc1ccc(C)n1-n1cnc2sc3c(c2c1=O)CCCCC3,/,/,/,/,/,2
CCCCCOC(=O)C1=C(C)NC(=S)NC1c1ccccc1 (centres undefined),/,/,/,/,63*,/
O=C(Nc1nc(-c2ccccn2)cs1)C1COc2ccccc2O1 (centres undefined),-10,6,6,100*,3,11
Cc1oc(C(C)(C)C)cc1C(=O)Nc1ccc2c(c1)OCCO2,-4,10,-2,80*,6,1
CCOC(=O)C1CCN(C(=O)Nc2cccc3ccccc23)CC1,/,/,/,/,-4,/
COc1ccc(CN(C(=O)CN2C(=O)COc3ccccc32)C2CCCC2)c(OC)c1,-6,9,1,71*,10,-5
O=S(=O)(Cc1ccc(Cl)cc1)CC(O)COc1ccc(Cl)cc1 (centres undefined),/,/,/,/,-4,/
